FAK inh = FAK (human) kinase inhibition; Q05397; biochemical FAK kinase activity assay; AID 727; 97,000 compounds, 0.84% hits; inhibition, %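 (tested at 7 µM)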; in the data active means inhibition above about 19%;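 further: 0% = DMSO and 100% = reference compound high control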
PTPN22 act = LYP (human) phosphatase activation; Q9Y2R2; recombinant LYP, DiFMUP fluorescence; 0 = plate median, 100 = signal doubled; activation, % at 2 µM; 96,000 compounds, 0.11% hits;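 active means activation at 2 µM above a set limit, the mean plus 5 SD, cut at about 37% in these data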
PTPN22 inh 2 = blocks human PTPN22 phosphatase activity; recombinant LYP catalytic domain, DiFMUP fluorescence; inhibition, % at 2 µM; 96,000 compounds, 0.21% hits;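 active means inhibition at 2 µM at or above a set limit, the screen mean plus 3 SD, cut at about 24% in these data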;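 further: 0% = DMSO with enzyme and 100% = enzyme fully blocked by orthovanadate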
Rev-RRE block = HIV Rev-RRE protein-RNA interaction inhibition | P05866 | Rev peptide-RRE RNA binding, FRET | inhibition, % at 8 µM | 97,000 compounds, 0.79% hits;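 active means inhibition above the screen-wide mean plus 3 SD, cut at about 35% in these data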;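 further: 0% = median DMSO wells and 100% = median Neomycin B control wells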
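Assay system: Labelled RRE RNA duplex and labelled Rev peptide | Times: 5 min preincubation and 15 min binding, 25 °C | Detection: FRET, ex 480 nm, em 540 and 671 nm | Evaluation: % inhibition of FRET ratio versus controls | Benchmarks: DMSO wells as 0% and neomycin B wells as 100% inhibition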
Starred values were filed as active, the others as inactive; [ ] = dose if it differs, or a comment. A selection: hits, their analogues and other compounds. The true share with any hit is near 1.8%.

For CSc1nc(-c2ccccc2)nc2[nH]ccc(=O)c12 the results were FAK inh 22.1*, PTPN22 act -11.9, PTPN22 inh 2 7.8 and Rev-RRE block 7.7.
COc1cc(C)c(CNc2ccc(OC)c(OC)c2)cc1C was read as FAK inh 12.2, PTPN22 act 7.3, PTPN22 inh 2 -8.0 and Rev-RRE block 39.5*.
O=C(CN1CCOCC1)Nc1nc2ccc(Br)cc2s1 was read as FAK inh 2.1, PTPN22 act -3.3, PTPN22 inh 2 5.1 and Rev-RRE block 6.5.
CCCC(=O)Nc1ccc2c(c1)nc(CCNC(=O)c1ccccc1)n2C was read as FAK inh -1.0, PTPN22 act -25.5, PTPN22 inh 2 26.7* and Rev-RRE block 2.3.
CN(C(=S)NC1=CCS(=O)(=O)C1)C1CCCCC1 was read as FAK inh -0.3, PTPN22 act 3.8, PTPN22 inh 2 -2.6 and Rev-RRE block 1.8.
Screening Cc1ccc2nc3sc(C(=O)N4CCOCC4)c(N)c3cc2c1 returned FAK inh 0.5, PTPN22 act 12.2, PTPN22 inh 2 -12.2 and Rev-RRE block 11.0.
`NC(=O)c1ccsc1NC(=O)c1cccs1` gave FAK inh 27.6*, PTPN22 act -8.5, PTPN22 inh 2 5.9 and Rev-RRE block 10.7.
For N#C/C(=C\c1cc(Cl)cc(Cl)c1O)C(=O)NC1CCCCC1 the results were FAK inh -4.4, PTPN22 act -5.9, PTPN22 inh 2 10.6 and Rev-RRE block 44.6*.
For COCCn1c(Cc2ccccc2)nnc1SCc1nc2ccccc2c(=O)[nH]1 the results were FAK inh 3.5, PTPN22 act -25.0, PTPN22 inh 2 27.7* and Rev-RRE block 7.3.
Screening Cc1nnc(N2C(=O)C(O)=C(C(=O)c3ccco3)C2c2ccc(C(C)(C)C)cc2)s1 (centres undefined) returned FAK inh -2.2, PTPN22 act 2.0, PTPN22 inh 2 -7.3 and Rev-RRE block 92.2*[fluorescence artefact?].
COc1cc(/C=N\Nc2ccc([N+](=O)[O-])cc2)ccc1OCC(=O)Nc1ccc(C)c(C)c1 was read as FAK inh 18.1, PTPN22 act -5.6, PTPN22 inh 2 9.8 and Rev-RRE block 76.2*[fluorescence artefact?].
Screening COC(=O)c1cc(COc2ccc3oc(C)c(C(=O)OC(C)C)c3c2)c(C)o1 returned FAK inh 2.6, PTPN22 act 9.3, PTPN22 inh 2 -7.2 and Rev-RRE block 8.7.
`COc1ccccc1Oc1ccc2c(c1)C(=O)N(c1ccc(Br)c3cccnc13)C2=O` gave FAK inh 4.4, PTPN22 act -6.5, PTPN22 inh 2 6.0 and Rev-RRE block 9.6.
`COC(=O)C1=C(N)Oc2cc(N(C)C)ccc2C1c1ccccc1OC` (centres undefined) gave FAK inh 3.0, PTPN22 act 11.6, PTPN22 inh 2 -13.7 and Rev-RRE block 37.1*.
For O=C(c1cc(C2CC2)on1)N1CCN(c2ccccc2)CC1 the results were FAK inh -1.1, PTPN22 act -5.2, PTPN22 inh 2 4.6 and Rev-RRE block -3.6.
Screening CSc1nnc(C)c(/C=C/Nc2ccc(Cl)cc2)n1 returned FAK inh 5.1, PTPN22 act 1.7, PTPN22 inh 2 2.4 and Rev-RRE block 41.9*.
COc1cc(/C=C2/C(=N)N3C=CSC3=NC2=O)ccc1OCCCOc1cc(C)ccc1C was read as FAK inh 3.6, PTPN22 act -14.0, PTPN22 inh 2 11.6 and Rev-RRE block 11.0.
Screening CCN(CC)c1ccc(/C=C(/C#N)c2nc3ccccc3[nH]2)c(OC(C)C)c1 returned FAK inh 7.5, PTPN22 act -4.0, PTPN22 inh 2 1.6 and Rev-RRE block 135.8*[fluorescence artefact?].
CCOC(=O)Cc1csc(NC(=O)c2csc(C)c2)n1 was read as FAK inh 4.2, PTPN22 act -2.9, PTPN22 inh 2 0.0 and Rev-RRE block 0.1.
`Cc1ccc(C2(c3ccc(C)cc3)CC2C(=O)Nc2ccc([N+](=O)[O-])cc2O)cc1` (centres undefined) gave FAK inh -0.3, PTPN22 act 1.9, PTPN22 inh 2 3.5 and Rev-RRE block -0.9.
Screening COC(=O)C1=NN(c2ccc(C)cc2)C2(S1)SC(C(C)=O)=C(C)N2c1ccccc1 (centres undefined) returned FAK inh 0.9, PTPN22 act 2.3, PTPN22 inh 2 -0.7 and Rev-RRE block 36.6*.
N#C/C(=C\c1ccc(-c2ccccc2)o1)C(=O)Nn1cnnc1 was read as FAK inh -1.1, PTPN22 act -2.9, PTPN22 inh 2 5.7 and Rev-RRE block 4.0.
N#C/C(=C\c1ccc(N2CCOCC2)o1)c1nc2ccccc2[nH]1 was read as FAK inh 6.7, PTPN22 act -0.6, PTPN22 inh 2 2.3 and Rev-RRE block 135.8*[fluorescence artefact?].
CCOc1ccc(NC(=O)CNC(=O)c2cn(-c3ccccc3OC)c(=O)c3ccccc23)cc1 was read as FAK inh -1.2, PTPN22 act 11.0, PTPN22 inh 2 -13.8 and Rev-RRE block 11.0.

High-throughput results as filed in PubChem BioAssay.
